Published values gathered from unrelated publications.
Each line is one published result; the experiments were not run side by side.
Target: Carbonic anhydrase 12 (CA12, Homo sapiens, UniProt O43570)
Observed: enzyme activity
Action: inhibitor

SMILES	test	quantity	result
CS(=O)(=O)Nc1ccc(Nc2nc(-c3cc4cc(Br)ccc4oc3=O)cs2)cc1Oc1ccccc1	absorbance	IC50	0.61 µM
Cc1ccc(OC(=O)c2ccc(=O)oc2)cc1	stopped-flow	Ki	1.83 µM
N#CSCCCCOc1ccc2c(-c3ccccc3)cc(=O)oc2c1	stopped-flow	Ki	0.234 µM
COc1ccc2oc(=O)c(-c3csc(Nc4ccc(C(=O)O)cc4)n3)cc2c1	absorbance	IC50	1.88 µM
COc1ccc(-n2cc(COC(=O)c3ccc(=O)oc3)nn2)cc1	stopped-flow	Ki	54.8 µM
NS(=O)(=O)c1ccc(-c2ccc(Nc3ccncc3)cc2)cc1	absorbance	IC50	0.88 µM
Cc1cc(=O)oc2cc(OCCCCSC#N)ccc12	stopped-flow	Ki	0.0542 µM
CC1CCCCC1OC(=O)c1ccc(=O)oc1 (stereo not shown)	stopped-flow	Ki	82.8 µM
NS(=O)(=O)c1ccc(-c2ccc(Nc3ccc(F)c(Cl)c3)cc2)cc1	absorbance	IC50	2.78 µM
CS(=O)(=O)Nc1ccc(Nc2nc(-c3cc4ccccc4oc3=O)cs2)cc1Oc1ccccc1	absorbance	IC50	0.79 µM
